This note sets out measurements from ChEMBL document CHEMBL3108746, “Novel symmetrical ureas as modulators of protein arginine methyl transferases” (Bioorg Med Chem, 2013).

The pIC50 is −log10 of the IC50, conventionally taken in molar units. By residual activity is commonly meant the share of the control activity or signal that is left under treatment.

For one assay, the system named is LAPC4. In words: Cytotoxicity against human LAPC4 cells after 7 days by Alamar blue staining method. It counts as functional, cell-based. To be noted: for pIC50: LAPC4, 168 h. The procedure, abridged:
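LAPC-4 cells seeded at 4000 cells/well in medium with 2 mM L-glutamine. After 1 day, treated with 1 nM R1881 plus a range of compound concentrations. Cell number read 7 days later by Alamar Blue staining on a luminometer.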

For assay [1], the target named is Protein arginine N-methyltransferase 5 (Homo sapiens) (UniProt O14744). Kind of assay: Residual activity of recombinant human PRMT5 expressed in Sf9 cells using histone H4 peptide as substrate at 100 uM by chemiluminescence assay.
Protein arginine N-methyltransferase 5 (Homo sapiens), sequence (O14744 whole entry): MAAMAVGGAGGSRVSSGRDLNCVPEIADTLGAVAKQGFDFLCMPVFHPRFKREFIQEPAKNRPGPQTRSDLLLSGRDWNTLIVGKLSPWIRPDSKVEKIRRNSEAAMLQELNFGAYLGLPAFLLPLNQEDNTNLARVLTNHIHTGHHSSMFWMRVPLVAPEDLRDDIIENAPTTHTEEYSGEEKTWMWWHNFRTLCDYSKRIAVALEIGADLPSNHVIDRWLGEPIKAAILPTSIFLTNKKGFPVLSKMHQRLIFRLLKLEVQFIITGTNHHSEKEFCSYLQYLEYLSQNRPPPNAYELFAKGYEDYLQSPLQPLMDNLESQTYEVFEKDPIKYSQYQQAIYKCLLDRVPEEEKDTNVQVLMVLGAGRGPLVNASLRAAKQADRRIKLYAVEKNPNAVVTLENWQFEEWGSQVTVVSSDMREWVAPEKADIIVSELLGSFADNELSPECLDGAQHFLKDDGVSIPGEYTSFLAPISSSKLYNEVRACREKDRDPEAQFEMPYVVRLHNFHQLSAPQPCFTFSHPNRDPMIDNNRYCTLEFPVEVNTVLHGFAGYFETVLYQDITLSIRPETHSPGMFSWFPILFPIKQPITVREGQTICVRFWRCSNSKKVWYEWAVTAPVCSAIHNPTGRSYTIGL
Assay [2] deals with VCaP. Kind of assay: Cytotoxicity against human VCaP cells after 7 days by Alamar blue staining method. It is filed as functional, cell-based. The procedure, abridged:
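VCaP cells seeded at 16,000 cells/well in phenol-red DMEM with 10% cFCS. After 1 day, treated with 0.1 nM R1881 plus a range of compound concentrations. Cell number read 7 days later by Alamar Blue staining on a luminometer.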

Assay [3] deals with Protein arginine N-methyltransferase 5 (Homo sapiens) (UniProt O14744). In words: Inhibition of recombinant human PRMT5 expressed in Sf9 cells using histone H4 peptide as substrate by chemiluminescence assay. The method in brief:
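Purified recombinant human PRMT5 (Sf9-expressed) incubated 1 h with S-adenosylmethionine in 1× TBS pH 8.0 with 0.05% Tween20, on wells precoated with histone H4 peptide. Compounds came from 25 mM DMSO stocks diluted in water. Detection used a primary antibody to symmetric-dimethyl R3 of H4 (1 h), then HRP secondary and chemiluminescence. Mean of duplicates with SD.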

The subject of assay [4] is VCaP. Kind of assay: Inhibition of PRMT1 gene expression in androgen-stimulated human VCaP cells by RT-PCR analysis. It is filed as functional, cell-based. The procedure, abridged: (§1)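 VCaP cells treated with androgen alone or with increasing compound concentrations. Transcript levels measured by real-time PCR with gene-specific fluorogenic probes and normalized to human cyclophilin A. Values are means of independent triplicates.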

Assay [5] addresses T1, Protein arginine N-methyltransferase 1 (Homo sapiens, UniProt Q99873). In words: Inhibition of PRMT1-mediated KLK2 gene expression in R1881-stimulated human VCaP cells at 1.56 to 100 uM by RT-PCR analysis. It counts as cell-based. The procedure, abridged: as §1
Target sequence in this assay (Q99873 whole entry, looked up): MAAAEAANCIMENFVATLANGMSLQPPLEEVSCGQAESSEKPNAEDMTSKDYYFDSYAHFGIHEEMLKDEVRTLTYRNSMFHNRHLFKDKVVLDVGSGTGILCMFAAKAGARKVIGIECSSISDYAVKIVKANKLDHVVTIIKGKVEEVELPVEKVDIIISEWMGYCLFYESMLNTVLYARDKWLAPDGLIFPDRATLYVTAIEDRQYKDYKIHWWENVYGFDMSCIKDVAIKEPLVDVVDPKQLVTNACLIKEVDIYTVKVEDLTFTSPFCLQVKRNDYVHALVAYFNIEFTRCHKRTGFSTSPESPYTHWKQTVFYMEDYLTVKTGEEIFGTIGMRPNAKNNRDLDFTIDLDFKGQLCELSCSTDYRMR
For assay [6], the target named is T1, Protein arginine N-methyltransferase 1. In words: Inhibition of PRMT1-mediated TMPRSS2 gene expression in R1881-stimulated human VCaP cells by RT-PCR analysis. It is filed as cell-based. The procedure, abridged: as §1
Target sequence in this assay (Q99873 whole entry, looked up): as above
The target is the same in assay [7]. In words: Inhibition of PRMT1-mediated FKBP5 gene expression in R1881-stimulated human VCaP cells by RT-PCR analysis. It counts as cell-based. The procedure, abridged:
as §1
Target sequence in this assay (Q99873 whole entry, looked up): as above

Assay [8] concerns VCaP. In words: Inhibition of AR gene expression in R1881-stimulated human VCaP cells at 1.56 to 100 uM by RT-PCR analysis. It counts as functional, cell-based. The procedure, abridged: as §1
For assay [9], the target named is T1, Protein arginine N-methyltransferase 1. In words: Inhibition of recombinant human PRMT1 expressed in Escherichia coli using histone H4 peptide as substrate by chemiluminescence assay.
Target sequence in this assay (Q99873 whole entry): as the sequence (Q99873 whole entry, looked up) above

pIC50: −log10 of the molar value. Active and inactive are the calls of the source. No cut-off for these calls is given here.

Turning to `O=C(Nc1ccc2ccc(S(=O)(=O)Nc3ccc4c(c3)OCCO4)cc2c1)Nc1ccc2ccc(S(=O)(=O)Nc3ccc4c(c3)OCCO4)cc2c1`, in the assay on LAPC4, the negative logarithm of the IC50 (pIC50) was 5.82. In addition, the residual activity in assay [1] worked out at 71.8%.
As to `O=C(Nc1ccc2c(O)cc(S(=O)(=O)O)cc2c1)Nc1ccc2c(O)cc(S(=O)(=O)O)cc2c1`, the result with VCaP [2] and in the assay with LAPC4 was inactive.
On to `O=C(NCc1cccc(C(=O)O)c1)NCc1cccc(C(=O)O)c1`, for which the result in the assay with VCaP [2] and in the assay on LAPC4 was inactive. The residual activity in assay [1] amounted to 56.4%.
With `O=C(O)/C=C/c1cccc(N2CCN(c3cccc(/C=C/C(=O)O)n3)C2=O)n1`, the inhibition entry in [3] is “Active”. Also, the outcome in the assay on VCaP [2] and in the assay on LAPC4 was inactive. Besides, the residual activity in assay [1] is 10.3%.
With `O=C(O)CCCCCNC(=O)NCCCCCC(=O)O`, the inhibition result (in the assay on VCaP [4]; in assay [5]; in the assay with VCaP [8]) was “inactive” throughout. In addition, the inhibition entry in assay [6] and in assay [7] was “Dose-dependent effect” each time. Besides, the outcome in the assay on VCaP [2] and in the assay on LAPC4 was inactive. In addition, the pIC50 in assay [9] is 5.21. In addition, the residual activity in assay [1] amounted to 46.2%.
Turning to `O=C(O)/C=C/c1ccc(N2CCN(c3ccc(/C=C/C(=O)O)cc3)C2=O)cc1`, the result in the assay with VCaP [2] and with LAPC4 was inactive. Moreover, in assay [1], the residual activity was determined as 35.9%.
In the case of `O=C(O)/C=C/c1cccc(NC(=O)Nc2cccc(/C=C/C(=O)O)c2)c1`, the result with VCaP [2] and in the assay on LAPC4 was inactive. Further, in assay [1], the residual activity was found to be 92.3%.
With `O=C(O)/C=C/c1cccc(N2CCCN(c3cccc(/C=C/C(=O)O)c3)C2=O)c1`, the outcome with VCaP [2] and in the assay with LAPC4 was inactive. The residual activity in assay [1] turned out to be 74.4%.
Turning to `O=C(Nc1ccc2ccc(S(=O)(=O)Nc3ccc(Oc4ccccc4)cc3)cc2c1)Nc1ccc2ccc(S(=O)(=O)Nc3ccc(Oc4ccccc4)cc3)cc2c1`, the pIC50 in the assay with LAPC4 was 5.07. For the same compound, the residual activity in assay [1] came out at 38.5%.
`O=C(O)/C=C/c1ccc(N2CCCN(c3ccc(/C=C/C(=O)O)cc3)C2=O)cc1`: the outcome in the assay with VCaP [2] and with LAPC4 was inactive. Further, in assay [1], the residual activity stood at 56.4%.
On to `O=C(NCCc1cccc(C(=O)O)c1)NCCc1cccc(C(=O)O)c1`, for which the inhibition entry in assay [3] was “Active”. Also, the outcome in the assay with VCaP [2] and in the assay with LAPC4 was inactive. For the same compound, in [1], the residual activity was found to be 15.4%.
On to `COc1ccc2c3c(cccc13)C(=O)N(C)C2=O`, for which the outcome in the assay with VCaP [2] and in the assay with LAPC4 was inactive. The pIC50 in [9] is 4.79. In addition, the residual activity in assay [1] stood at 46.2%.
In the case of `O=C(O)/C=C/c1cccc(N2CCN(c3cccc(/C=C/C(=O)O)c3)C2=O)c1`, the result with VCaP [2] and in the assay on LAPC4 was inactive. In addition, in assay [1], the residual activity is 61.5%.
For the compound `O=C(O)/C=C/c1cccc(N2CCCN(c3cccc(/C=C/C(=O)O)n3)C2=O)n1`, the outcome in the assay with VCaP [2] and in the assay on LAPC4 was inactive. Further, the residual activity in [1] is 48.7%.
